# Assay results from different studies.
# Compare with care: the assays were run in different laboratories.
# Target: Myosin light chain kinase 2, skeletal/cardiac muscle (MYLK2, Homo sapiens, UniProt Q9H1R3)
Compound,test,conditions,quantity,value
Clc1ccc(Nc2nnc(Cc3ccncc3)c3ccccc23)cc1,cell-free assay,0.5 µM,remaining signal,103%
CCN(CC)CCNC(=O)c1c(C)[nH]c(/C=C2\C(=O)Nc3ccc(F)cc32)c1C,"enzyme activity, inhibitor",0.3 µM,inhibition,37%
COc1cccc(CNC(=O)c2nc3scc(COCc4ccc(C(=O)O)cc4)c3c(=O)[nH]2)c1,"cell-free assay, competition with immobilised ligand",1 µM,remaining binding,100%
C=CC(=O)Nc1cc(Nc2nccc(Nc3cc(Cl)c(F)cc3C(C)(C)O)n2)c(OC)cc1N1CC[C@@H](N(C)C)C1,"enzyme activity, inhibitor",1 µM,inhibition,-9%
Nc1ncnc2occ(-c3ccc(NC(=O)Nc4cc(C(F)(F)F)ccc4F)cc3)c12,"enzyme activity, inhibitor",20 µM,remaining activity,1.4%
Cc1nc(Cc2cccc(C(F)(F)F)c2)sc1-c1ccc(C(N)=O)nc1,"cell-free assay, competition with immobilised ligand",1 µM,remaining binding,77%
N#CCCc1ccc2c(c1)-c1[nH]c3ccc([N+](=O)[O-])cc3c1CC(=O)N2,cell-free assay,0.5 µM,remaining signal,93.9%
O=C(Nc1cnn(-c2csc(C(=O)NC3COC3)c2)c1)Nc1ccccc1Cl,"enzyme activity, inhibitor",5 µM,remaining activity,89.9%
Cc1ccc(NC(=O)c2ccc(CN3CCN(C)CC3)cc2)cc1Nc1nc(-c2cccnc2)cs1,cell-free assay,0.5 µM,remaining signal,98.7%
CCS(=O)(=O)c1cc2cc(C[C@](O)(CC(C)(C)c3ccc(F)cc3C(N)=O)C(F)(F)F)[nH]c2cn1,"cell-free assay, competition with immobilised ligand",1 µM,remaining binding,98%
CC(C)(C)c1nc2c(s1)c1nc(N)ncc1c1ccc(NS(=O)(=O)c3c(F)cccc3F)c(F)c12,"enzyme activity, inhibitor, radiometric",1 µM,remaining activity,113%
COc1cc2ncnc(Nc3ccc(Oc4ccccc4)c(C)c3C)c2cc1OC,"enzyme activity, inhibitor",1 µM,inhibition,-5%
CNC(=O)c1cc(Oc2ccc(NC(=O)Nc3ccc(Cl)c(C(F)(F)F)c3)cc2)ccn1,"enzyme activity, inhibitor",10 µM,inhibition,16%
CS(=O)(=O)NCC[C@H](NC(=O)c1cncc2c1cnn2-c1ccc(F)cc1)c1ccnc(S(C)(=O)=O)c1,"cell-free assay, competition with immobilised ligand",1 µM,remaining binding,93%
COc1cc(Cl)c(C(=O)N[C@@H](CN[C@H]2CC[C@@H](N)CC2)Cc2ccc(C#N)cc2)cc1-c1ccc(CN[C@H](C)c2ccc(C)cc2)o1,"enzyme activity, inhibitor",1 µM,remaining activity,99%
C[C@H](c1ccnc(Nc2nc3ccc(-c4cc(N(C)C)ncn4)cc3[nH]2)c1)N1CCN(C(=O)CC(F)(F)F)CC1,"cell-free assay, competition with immobilised ligand",0.1 µM,remaining binding,92%
CC/C(=N\NC(=O)NCc1cccc(O)c1)c1ccc(O)c(C)c1O,"enzyme activity, inhibitor",0.1 µM,inhibition,6%
O=C1Nc2ccc(Cl)cc2C1=Cc1cc(Cl)c(O)c(Cl)c1,cell-free assay,0.5 µM,remaining signal,71.5%
O=C(NCc1ncc(C(F)(F)F)cc1Cl)c1ccc2c(c1)C1(CCS(=O)(=O)CC1)[C@H](C1CC1)N2S(=O)(=O)c1ccc(F)cc1,"cell-free assay, competition with immobilised ligand",1 µM,remaining binding,100%
